Measured values as given in paper PMC6287304 (Antiviral Chemistry & Chemotherapy, 2018).
Where two headings read alike, the source gives them in different places.

How the values were obtained:
HEL cells [1] = test: Cytostatic activity, inhibition of cell growth; assay type: cell-based, human
Vaccinia virus = test: microbe, parasite or virus in culture; assay type: cell-based; conditions: for EC50: read-out: Antiviral activity EC50 Vaccinia virus
HSV = test: Antiviral activity against HSV; assay type: cell-based, herpes simplex virus; conditions: HEL
HEL cells [2] = test: Cytotoxicity, alteration of cell morphology; assay type: cell-based, human
HCMV DNA pol = molecular target: T1, HCMV DNA pol (Human cytomegalovirus, UniProt P08546); test: DNA polymerase inhibition, HCMV DNA pol; assay type: biochemical; conditions: IC50 HCMV DNA pol dGTP, calf thymus DNA, radiolabeled [3H]dGTP
T1 sequence (P08546 1-1242): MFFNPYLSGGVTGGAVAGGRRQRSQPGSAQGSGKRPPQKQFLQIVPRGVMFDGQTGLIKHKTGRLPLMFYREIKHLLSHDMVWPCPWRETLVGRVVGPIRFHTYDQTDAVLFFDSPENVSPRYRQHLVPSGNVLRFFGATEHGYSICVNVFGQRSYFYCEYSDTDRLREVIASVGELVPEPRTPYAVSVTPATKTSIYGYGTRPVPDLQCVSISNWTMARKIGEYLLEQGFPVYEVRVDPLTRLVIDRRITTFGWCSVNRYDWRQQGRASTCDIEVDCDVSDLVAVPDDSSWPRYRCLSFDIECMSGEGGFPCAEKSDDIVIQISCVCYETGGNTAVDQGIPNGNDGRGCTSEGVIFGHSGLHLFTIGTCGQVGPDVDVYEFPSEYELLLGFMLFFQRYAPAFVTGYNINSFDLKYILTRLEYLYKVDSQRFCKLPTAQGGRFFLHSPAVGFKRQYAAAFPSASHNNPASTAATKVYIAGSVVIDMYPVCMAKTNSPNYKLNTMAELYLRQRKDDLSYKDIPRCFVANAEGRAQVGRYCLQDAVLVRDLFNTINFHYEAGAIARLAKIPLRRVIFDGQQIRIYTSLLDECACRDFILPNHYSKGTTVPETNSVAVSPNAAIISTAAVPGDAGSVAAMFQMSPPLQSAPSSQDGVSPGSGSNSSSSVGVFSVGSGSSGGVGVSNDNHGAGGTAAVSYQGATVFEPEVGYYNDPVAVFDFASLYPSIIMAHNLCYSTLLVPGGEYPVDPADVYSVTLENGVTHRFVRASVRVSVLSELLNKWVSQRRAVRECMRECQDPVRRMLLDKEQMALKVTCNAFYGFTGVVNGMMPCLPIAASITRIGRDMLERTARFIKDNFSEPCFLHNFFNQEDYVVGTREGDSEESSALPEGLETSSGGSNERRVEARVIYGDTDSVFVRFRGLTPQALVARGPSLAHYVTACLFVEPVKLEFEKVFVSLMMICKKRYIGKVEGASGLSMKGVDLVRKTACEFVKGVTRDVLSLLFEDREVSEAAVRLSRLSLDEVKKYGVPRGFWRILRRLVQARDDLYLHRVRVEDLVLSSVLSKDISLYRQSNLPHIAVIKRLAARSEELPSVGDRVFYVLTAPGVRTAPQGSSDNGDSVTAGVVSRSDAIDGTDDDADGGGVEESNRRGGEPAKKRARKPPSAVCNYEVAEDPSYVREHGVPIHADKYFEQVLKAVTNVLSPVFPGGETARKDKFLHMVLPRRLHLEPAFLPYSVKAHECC
Summary of the method: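 Recombinant or source enzyme not specified. HCMV DNA polymerase reaction uses activated calf thymus DNA as template/primer, 100 uM of each of three unlabeled dNTPs, and 0.5 uM rate-limiting tritium-labeled dNTP ([3H]dGTP or [3H]dTTP, as competitive substrate). The diphosphate form of the test compound is added in serial dilutions, up to 100 uM.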

herpesviruses = test: organism not typed; assay type: cell-based; conditions: for EC50: HEL
[3] = Cytostatic activity, inhibition of cell growth; assay type: cell-based, human; conditions: human, HEL cells, Cytotoxicity Cell growth (CC50), Table 3
TK+ VZV OKA strain = assay type: cell-based, varicella-zoster virus
TK– VZV 07-1 strain = assay type: cell-based, varicella-zoster virus
HCMV Davis strain = test: Virus-induced cytopathic effect, HCMV Davis strain in HEL cells; assay type: cell-based, human cytomegalovirus
HSV-1 mutant viruses = assay type: cell-based, herpes simplex virus type 1; conditions: Figure 2
Summary of the method: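 HSV-1 TK and DNA polymerase mutants were derived from the reference KOS strain and tested by CPE reduction. Confluent HEL cultures in 96-well plates were infected and incubated with varying test compound concentrations. Cytopathicity was scored once it was complete in untreated infected controls. […] Fold-resistance is EC50 mutant divided by EC50 wild-type KOS. Reference antiherpetic drugs were run alongside.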

HCMV AD-169 strain = test: Virus-induced cytopathic effect, HCMV AD-169 strain in HEL cells; assay type: cell-based, human cytomegalovirus
HSV-1 = test: Virus-induced cytopathicity, HSV-1; assay type: cell-based, herpes simplex virus type 1; conditions: read-out: Antiviral activity EC50 HSV-1; Table 4; HEL cells
HSV-2 = test: Virus-induced cytopathicity, HSV-2; assay type: cell-based, herpes simplex virus type 2; conditions: read-out: Antiviral activity EC50 HSV-2
HSV-1 TK– = test: Virus-induced cytopathicity, TK– HSV-1 KOS ACVr in HEL cells; assay type: cell-based, herpes simplex virus type 1; conditions: read-out: Antiviral activity EC50 HSV-1 TK–
[4] = read-out: EC50 against VZV, HCMV, HSV-1, HSV-2, and Vaccinia virus (range)
[5] = read-out: EC50 values, replication of HSV-1, HSV-2 and TK-HSV-1 (range)

CCCCCCCCCCCCCCCCOCCCOP(=O)(O)COCCn1cnc2c(=O)[nH]c(=O)[nH]c21 [Compound 18, 3-(Hexadecyloxy)propyl hydrogen ((2–(2,6-dioxo-1,2,3,6-tetrahydro-9H-purin-9-yl)ethoxy)methyl)phosphonate]
increase in cytostatic activity versus parent compound 4 (HEL cells [1]): 11 fold
EC50 (Vaccinia virus; Orthopoxvirus vaccinia, HEL): > 100 µM
EC50 (HSV; read-out: EC50 values against HSV-1 and HSV-2 (range)): 1.8 to 4 µM
Cytotoxicity Cell morphology (MCC) (HEL cells [2]; Table 3): 100 μM
Cytotoxicity Cell morphology (MCC) (HEL cells [2]; Table 4): >100 μM

Nc1nc2c(ncn2COCCOP(=O)(O)OP(=O)(O)OP(=O)(O)O)c(=O)[nH]1 [ACV-TP, acyclovir triphosphate]
IC50 (HCMV DNA pol): 770 ± 40 nM

O=c1[nH]c(=O)c2ncn(C[C@@H](CF)OCP(=O)(O)O)c2[nH]1 [Compound 8, (S)-(((1–(2,6-Dioxo-1,2,3,6-tetrahydro-9H-purin-9-yl)-3-fluoropropan-2-yl)oxy)methyl)phosphonic acid]
EC50 (Vaccinia virus; Orthopoxvirus vaccinia, HEL): > 329 µM
Cytotoxicity Cell morphology (MCC) (HEL cells [2]; Table 1): >329 μM

C[C@H](Cn1cnc2c(=O)[nH]c(=O)[nH]c21)OCP(=O)(O)O [Compound 9, (R)-(((1–(2,6-Dioxo-1,2,3,6-tetrahydro-9H-purin-9-yl)propan-2-yl)oxy)methyl)phosphonic acid]
EC50 (Vaccinia virus; Orthopoxvirus vaccinia, HEL): > 100 µM
Cytotoxicity Cell morphology (MCC) (HEL cells [2]; Table 1): >100 μM

Nc1nc2c(ncn2COCCO)c(=O)[nH]1 [Acyclovir, acyclovir, reference compound]
EC50 (Vaccinia virus; Orthopoxvirus vaccinia, HEL): > 250 µM
Cytotoxicity Cell morphology (MCC) (HEL cells [2]; Table 2): >250 μM

O=c1nc(NC2CC2)c2ncn(CCOCP(=O)(O)O)c2[nH]1 [Compound 17, ((2–(6-(Cyclopropylamino)-2-oxo-2,3-dihydro-9H-purin-9-yl)ethoxy)methyl)phosphonic acid]
activity in all assays (in words) (herpesviruses): completely inactive in all assays
EC50 (Vaccinia virus; Orthopoxvirus vaccinia, HEL): > 100 µM
Cytotoxicity Cell morphology (MCC) (HEL cells [2]; Table 3): >100 μM

Nc1ccn(C[C@@H](CO)OCP(=O)(O)O)c(=O)n1 [Cidofovir, cidofovir]
CC50 at 3 days [3]: 170 ± 61 µM

O=c1[nH]c(=O)c2ncn(CC(CO)OCP(=O)(O)O)c2[nH]1 (racemic) [Compound 5, (RS)-(((1–(2,6-Dioxo-1,2,3,6-tetrahydro-9H-purin-9-yl)-3-hydroxypropan-2-yl)oxy)methyl)phosphonic acid]
anti-herpesvirus activity (in words) (herpesviruses): able to inhibit the replication of herpesviruses
EC50 (herpesviruses; [4]): 17 to 43 µM
EC50 (Vaccinia virus; Orthopoxvirus vaccinia, HEL): 39 ± 27 µM
EC50 (HSV; [5]): 16 to 39 µM
Cytotoxicity Cell morphology (MCC) (HEL cells [2]; Table 1): ≥300 μM
Cytotoxicity Cell morphology (MCC) (HEL cells [2]; Table 2): >100 μM

O=c1[nH]c(=O)c2ncn(C[C@@H](CO)OCP(=O)(O)O)c2[nH]1 [Compound 6, (S)-(((1–(2,6-Dioxo-1,2,3,6-tetrahydro-9H-purin-9-yl)-3-hydroxypropan-2-yl)oxy)methyl) phosphonic acid]
anti-herpesvirus activity (in words) (herpesviruses): able to inhibit the replication of herpesviruses
EC50 (herpesviruses; [4]): 17 to 43 µM
EC50 (Vaccinia virus; Orthopoxvirus vaccinia, HEL): 39 ± 27 µM
EC50 (HSV; [5]): 16 to 39 µM
Cytotoxicity Cell morphology (MCC) (HEL cells [2]; Table 1): >300 μM
Cytotoxicity Cell morphology (MCC) (HEL cells [2]; Table 2): >100 μM

Nc1nc(O)c2ncn(COC(CO)CO)c2n1 [Ganciclovir, ganciclovir, reference compound]
CC50 at 3 days [3]: ≥ 317 µM
EC50 (Vaccinia virus; Orthopoxvirus vaccinia, HEL): > 100 µM
Cytotoxicity Cell morphology (MCC) (HEL cells [2]; Table 2): >100 μM

O=c1[nH]c(=O)c2ncn(CCOCP(=O)(O)O)c2[nH]1 [Compound 4, ((2–(2,6-Dioxo-1,2,3,6-tetrahydro-9H-purin-9-yl)ethoxy)methyl)phosphonic acid]
selectivity index (ratio CC50/EC50) (TK+ VZV OKA strain): 42
anti-herpesvirus activity (in words) (herpesviruses): able to inhibit the replication of herpesviruses
EC50 (herpesviruses; read-out: EC50 values against VZV, HCMV, HSV-1, and HSV-2 (range)): 2.6 to 25.6 µM
selectivity index (ratio CC50/EC50) (TK– VZV 07-1 strain): 24
selectivity index (ratio CC50/EC50) (HCMV Davis strain): 13
Antiviral activity EC50 Vaccinia virus (Vaccinia virus): lacked activity
EC50 (Vaccinia virus; Orthopoxvirus vaccinia, HEL): > 345 µM
change of EC50 for DNA polymerase mutant viruses (HSV-1 mutant viruses; HSV-1 DNA polymerase mutants, same magnitude as adefovir): increase in the EC50
activity against viruses bearing mutations in the viral TK (HSV-1 mutant viruses; HSV-1 TK mutants): remained active
selectivity index (ratio CC50/EC50) (HCMV AD-169 strain): 11
EC50 (HSV; [5]): 16 to 39 µM
Cytotoxicity Cell morphology (MCC) (HEL cells [2]; Table 1): >345 μM

O=c1[nH]c(=O)c2ncn(C[C@H](CF)OCP(=O)(O)O)c2[nH]1 [Compound 7, (R)-(((1–(2,6-Dioxo-1,2,3,6-tetrahydro-9H-purin-9-yl)-3-fluoropropan-2-yl)oxy)methyl)phosphonic acid]
EC50 (Vaccinia virus; Orthopoxvirus vaccinia, HEL): > 313 µM
Cytotoxicity Cell morphology (MCC) (HEL cells [2]; Table 1): >313 μM

4,4,5,5,6,6,7,7,8,8,9,9,10,10,11,11,11-Heptadecafluoroundecyl hydrogen ((2–(2,6-dioxo-1,2,3,6-tetrahydro-9H-purin-9-yl)ethoxy)methyl)phosphonate [Compound 19]
anti-herpesvirus activity (in words) (herpesviruses): did not display any potent anti-herpesvirus activity
EC50 (HSV-1): > 100 µM
EC50 (Vaccinia virus): > 100 µM
EC50 (HSV-2; Table 4, HEL cells): > 100 µM
EC50 (HSV-1 TK–; Table 4, HEL cells): > 100 µM
Cytotoxicity Cell morphology (MCC) (HEL cells [2]; Table 3): ≥100 μM
Cytotoxicity Cell morphology (MCC) (HEL cells [2]; Table 4): >100 μM

O=c1[nH]c(=O)n([C@H]2C[C@H](O)[C@@H](CO)O2)cc1/C=C/Br [Brivudin, brivudin, reference compound]
CC50 at 3 days [3]: 168 ± 41 µM
EC50 (HSV-2; Human alphaherpesvirus 2, HEL): 112 ± 37 µM
EC50 (HSV-1 TK–): 50 µM
Cytotoxicity Cell morphology (MCC) (HEL cells [2]; Table 1): >300 μM
Cytotoxicity Cell morphology (MCC) (HEL cells [2]; Table 2): >250 μM
Cytotoxicity Cell morphology (MCC) (HEL cells [2]; Table 3): ≥300 μM
